Among the data in ChEMBL document CHEMBL1955853, “Discovery of 3,4-dihydropyrimidin-2(1H)-ones with inhibitory activity against HIV-1 replication” (Bioorg Med Chem Lett, 2012) are CC50 and EC50 values, retold here.

Series [1] in a line: Cytotoxicity against human CEMx174 cells. It counts as cell-based. In outline: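 CC50 is the compound concentration that reduces viability of uninfected cells by 50%. Values are the geometric mean of two determinations, with each value within 25% of the mean.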
Series [2] has as its system Human immunodeficiency virus 1. Description: Antiviral activity against HIV1 LAI infected in human CEMx174 cells coexpressing GFP preincubated for 1 hr measured after 5 days by fluorimetry. It counts as functional, organism-based. Conditions: Human immunodeficiency virus 1, LAI. The method, boiled down:
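CEM reporter cells carrying an EGFP cassette driven by the HIV promoter were seeded at 4000 cells/well. They were infected with HIV-1 LAI at MOI 3 and incubated 5 days at 37 °C, 5% CO2. EGFP fluorescence intensity was read on a plate reader. Values are the geometric mean of two determinations, with each value within 25% of the mean.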

Bounds are passed on as bounds.

For orientation: CC50 means the concentration giving 50% cytotoxicity. Lower therefore signals harm at low concentration. The term EC50 denotes the midpoint of the concentration-response curve. The low end stands for a more potent agent, the high end for a less potent agent. For the compound `CC1=C(C(=O)OCC2CCCCC2)C(c2ccc(O)cc2)NC(=O)N1` (stereo not given), the CC50 in series [1] was more than 10 µM. In addition, a half-maximal effect in series [2] (EC50) was put at 0.431 µM.

In series [1], `COc1cccc(C2NC(=O)NC(C)=C2C(=O)OCC2CCCCC2)c1` (stereo not given) had a CC50 of more than 10 µM. Besides, the EC50 in series [2] was found to be 1.27 µM.

On to `O=C1NC(c2ccccc2)=C(C(=O)OCC2CCCCC2)C(c2cccc(O)c2)N1` (stereo not given), for which, in series [1], the CC50 is more than 10 µM. This compound also registered an EC50 in series [2] of more than 10 µM.

Take `CC1=C(C(=O)O)C(c2cccc(O)c2)NC(=O)N1` (stereo not given): in series [1], the cytotoxic concentration (CC50) is more than 10 µM. The compound also gave an EC50 in series [2] of more than 10 µM.

Regarding `CC1=C(C(=O)OCc2ccccc2)C(c2cccc(O)c2)NC(=O)N1` (stereo not given), the CC50 in series [1] is more than 10 µM. This compound also yielded an EC50 in series [2] of more than 10 µM.

In series [1], `CC1=C(C(=O)OC2CCCCC2)C(c2cccc(O)c2)NC(=O)N1` (stereo not given) showed a CC50 of more than 10 µM. In addition, in series [2], the EC50 was more than 10 µM.

Compound `CC1=C(C(=O)NCC2CCCCC2)C(c2cccc(O)c2)NC(=O)N1` (stereo not given) displayed an EC50 in series [2] of more than 10 µM.

The compound `CC1=C(C(=O)OCC2CCCCC2)C(c2cccc(O)c2)NC(=O)N1C` (stereo not given) had a CC50 in series [1] of more than 10 µM. In series [2], the EC50 was more than 10 µM.

For the compound `CC1=C(C(=O)OCC2CCCCC2)C(c2cccc(O)c2)N(C)C(=O)N1` (stereo not given), the CC50 in series [1] is more than 10 µM. Moreover, in series [2], the EC50 is more than 10 µM.

The compound `Cc1nc(=O)[nH]c(-c2cccc(O)c2)c1C(=O)OCC1CCCCC1` showed a CC50 in series [1] of more than 10 µM. This compound came in with an EC50 in series [2] of more than 10 µM.

Compound `CC1=C(C(=O)OCC2CCCCC2)C(c2cccc(O)c2)NC(=S)N1` (stereo not given) registered a CC50 in series [1] of more than 10 µM. In series [2], this compound displayed an EC50 of more than 10 µM.

As for `CCCC1=C(C(=O)OCC2CCCCC2)C(c2cccc(O)c2)NC(=O)N1` (stereo not given), the CC50 in series [1] was more than 10 µM. This compound came in with an EC50 in series [2] of 0.286 µM.

Consider `CC(C)C1=C(C(=O)OCC2CCCCC2)C(c2cccc(O)c2)NC(=O)N1` (stereo not given), for which the EC50 in series [2] was more than 10 µM.

`O=C1NC(C2CC2)=C(C(=O)OCC2CCCCC2)C(c2cccc(O)c2)N1` (stereo not given): the CC50 in series [1] was more than 10 µM. Besides, the EC50 in series [2] was more than 10 µM.

For the compound `O=C1NC(CCl)=C(C(=O)OCC2CCCCC2)C(c2cccc(O)c2)N1` (stereo not given), the CC50 in series [1] is more than 3 µM. In addition, the response in series [2] was half-maximal at 0.359 µM (EC50).

As for `C#CC1=C(C(=O)OCC2CCCCC2)C(c2cccc(O)c2)NC(=O)N1` (stereo not given), the CC50 in series [1] was more than 1 µM. In addition, in series [2], the EC50 is 2.2 µM.

Compound `CCC1=C(C(=O)OCC2CCCCC2)C(c2cccc(O)c2)NC(=S)N1` (stereo not given) gave a CC50 in series [1] of more than 10 µM. In series [2], this compound gave an EC50 of more than 10 µM.

In series [1], `CC1=C(C(=O)OCC2CCCCC2)C(c2ccccc2O)NC(=O)N1` (stereo not given) gave a CC50 of more than 10 µM. Also, the EC50 in series [2] is more than 10 µM.

With `CCC1=C(C(=O)OCC2CCCCC2)C(c2ccc(O)cc2)NC(=O)N1` (stereo not given), the CC50 in series [1] is more than 10 µM. Moreover, in series [2], a half-maximal effect (EC50) was put at 0.031 µM.

In series [1], `CCC1=C(C(=O)OCC2CCCCC2)C(c2cccc([N+](=O)[O-])c2)NC(=O)N1` (stereo not given) returned a CC50 of more than 10 µM. The compound further displayed an EC50 in series [2] of 0.335 µM.

`CCC1=C(C(=O)OCC2CCCCC2)C(c2cccc(N)c2)NC(=O)N1` (stereo not given): in series [1], the CC50 is more than 10 µM. In series [2], this compound had an EC50 of 0.159 µM.

`CCC1=C(C(=O)OCC2CCCCC2)C(c2ccc([N+](=O)[O-])cc2)NC(=O)N1` (stereo not given): the CC50 in series [1] is more than 10 µM. The compound further returned an EC50 in series [2] of 0.141 µM.

In series [1], `CCC1=C(C(=O)OCC2CCCCC2)C(c2ccc(N)cc2)NC(=O)N1` (stereo not given) yielded a CC50 of more than 10 µM. This compound showed an EC50 in series [2] of 0.151 µM.

Regarding `CCC1=C(C(=O)OCC2CCCCC2)C(c2ccc(NC)cc2)NC(=O)N1` (stereo not given), the CC50 in series [1] is more than 10 µM. The same compound returned an EC50 in series [2] of 0.108 µM.

In the case of `CCC1=C(C(=O)OCC2CCCCC2)C(c2ccc(NC(C)=O)cc2)NC(=O)N1` (stereo not given), in series [1], the CC50 is more than 10 µM. Further, it took 0.063 µM to reach a half-maximal effect in series [2] (EC50).

In series [1], `CCC1=C(C(=O)OCC2CCCCC2)C(c2ccc(N(C)C)cc2)NC(=O)N1` (stereo not given) gave a CC50 of more than 10 µM. This compound also displayed a concentration giving a half-maximal response (EC50) in series [2] of 0.177 µM.

In series [1], `CCC1=C(C(=O)OCC2CCCCC2)C(c2ccc(C#N)cc2)NC(=O)N1` (stereo not given) gave a CC50 of more than 10 µM. Further, it took 0.061 µM to reach a half-maximal effect in series [2] (EC50).

`CCC1=C(C(=O)OCC2CCCCC2)C(c2ccc(C(=O)OC)cc2)NC(=O)N1` (stereo not given) displayed a CC50 in series [1] of more than 10 µM. In addition, the midpoint of the response in series [2], the EC50, lay at 0.122 µM.

Compound `CCC1=C(C(=O)OCC2CCCCC2)C(c2ccc(C(=O)O)cc2)NC(=O)N1` (stereo not given) registered a CC50 in series [1] of more than 10 µM. Also, in series [2], the EC50 was more than 10 µM.

In series [1], `CCC1=C(C(=O)OCC2CCCCC2)C(c2ccc(Cl)cc2)NC(=O)N1` (stereo not given) yielded a CC50 of more than 10 µM. Also, in series [2], the EC50 is 0.088 µM.

Regarding `CCC1=C(C(=O)OCC2CCCCC2)C(c2ccc(F)cc2)NC(=O)N1` (stereo not given), in series [1], the CC50 is more than 10 µM. The EC50 in series [2] came out at 0.024 µM.

In the case of `CC1=C(C(=O)OCC2CCCCC2)[C@H](c2cccc(O)c2)NC(=O)N1`, the CC50 in series [1] is more than 10 µM. The same compound had an EC50 in series [2] of 0.233 µM.

Take `CC1=C(C(=O)OCC2CCCCC2)[C@@H](c2cccc(O)c2)NC(=O)N1`: in series [1], the CC50 is more than 10 µM. This compound displayed an EC50 in series [2] of more than 10 µM.

For the compound `CCC1=C(C(=O)OCC2CCCCC2)[C@H](c2cccc(O)c2)NC(=O)N1`, the CC50 in series [1] is more than 10 µM. The compound also yielded an EC50 in series [2] of 0.038 µM.

`CCC1=C(C(=O)OCC2CCCCC2)[C@@H](c2cccc(O)c2)NC(=O)N1` showed a CC50 in series [1] of more than 10 µM. In series [2], this compound returned an EC50 of more than 10 µM.

`CCOC(=O)C1=C(C)NC(=O)NC1c1cccc(O)c1` (stereo not given) gave an EC50 in series [2] of more than 10 µM.

In series [1], `CC1=C(C(=O)OCC2CCCCC2)C(c2cccc(O)c2)NC(=O)N1` (racemic) yielded a CC50 of more than 10 µM. The same compound gave an EC50 in series [2] of 0.529 µM.

In series [1], `CCC1=C(C(=O)OCC2CCCCC2)C(c2cccc(O)c2)NC(=O)N1` (racemic) came in with a CC50 of more than 10 µM. This compound showed an EC50 in series [2] of 0.087 µM.

As to `Cc1ccnc2c1NC(=O)c1cccnc1N2C1CC1` [NEVIRAPINE], the CC50 in series [1] is more than 10 µM. In addition, in series [2], the EC50 was found to be 0.15 µM.
